pIC50: −log10 of the molar value.
How the values were obtained:
Acetylcholinesterase [1] = molecular target: T1, Acetylcholinesterase (Homo sapiens, UniProt P22303); assay: Inhibition of recombinant human AChE expressed in HEK293 cells by Ellman's method; assay type: cell-based
Cholinesterase = Cholinesterase (Equus caballus, UniProt P81908); assay: Inhibition of recombinant equine BChE by Ellman's method
[2] = system: Glutamate NMDA receptor GRIN1/GRIN2B (Homo sapiens); assay: Inhibition of human GluN1-1a/NR2B receptor expressed in transgenic mouse fibroblast cells assessed as inhibition of L-glutamate-induced excitotoxicity at 20 uM by measuring LDH activity by cell based assay
[3] = molecular target: T2, Glutamate NMDA receptor; GRIN1/GRIN2A (Homo sapiens, UniProt Q05586+Q12879); assay: Inhibition of human GluN1-1a/NR2A receptor expressed in transgenic mouse fibroblast cells assessed as inhibition of L-glutamate-induced excitotoxicity at 50 uM by measuring LDH activity by cell based assay
Outline: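 Mouse fibroblasts stably expressing human GluN1-1a/2A or GluN1-1a/2B receptors were exposed to 10 μM L-glutamate plus glycine with test agent. Excitotoxicity was read as LDH activity in the medium. Agonists alone defined 100%; agonists plus 100 μM ketamine defined 0%. Percent inhibition at the single test concentration came from at least three independent experiments.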

[4] = Solubility of the compound at >= 50 uM; assay type: physicochemical
[5] = Solubility of the compound in buffer at > 20 uM; assay type: physicochemical
Acetylcholinesterase [6] = molecular target: T1, Acetylcholinesterase; assay: Inhibition of recombinant human AChE expressed in HEK293 cells at 20 uM by Ellman's method relative to control; assay type: cell-based
[7] = molecular target: Cholinesterase (Equus caballus) (UniProt P81908); assay: Inhibition of recombinant equine BChE at 20 uM by Ellman's method relative to control
Outline: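 Ellman assay with equine BChE as enzyme, compound at single concentration as listed; percent inhibition relative to control, measured in triplicate.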

Acetylcholinesterase [8] = molecular target: T1, Acetylcholinesterase; assay: Inhibition of recombinant human AChE expressed in HEK293 cells at 50 uM by Ellman's method relative to control; assay type: cell-based
[9] = molecular target: Glutamate NMDA receptor; GRIN1/GRIN2B (Homo sapiens, UniProt Q05586+Q13224); assay: Inhibition of human GluN1-1a/NR2B receptor expressed in transgenic mouse fibroblast cells assessed as inhibition of L-glutamate-induced excitotoxicity by measuring LDH activity by cell based assay
Outline: (§1)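 Stably transfected mouse fibroblasts expressing human GluN1-1a/2A or GluN1-1a/2B receptors; excitotoxicity induced with 10 μM L-glutamate plus 10 μM glycine and quantified as LDH activity in medium. Agonists without antagonist defined 100%; agonists plus 100 μM ketamine defined 0%. IC50 ± SD from at least three independent experiments.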

[10] = molecular target: T2, Glutamate NMDA receptor; GRIN1/GRIN2A; assay: Inhibition of human GluN1-1a/NR2A receptor expressed in transgenic mouse fibroblast cells assessed as inhibition of L-glutamate-induced excitotoxicity by measuring LDH activity by cell based assay; outline: as §1
[11] = Selectivity ratio of IC50 for recombinant human AChE to IC50 for equine BuChE

Glutamate NMDA receptor; GRIN1/GRIN2B, sequence (Q13224 whole entry, looked up, other chains not shown): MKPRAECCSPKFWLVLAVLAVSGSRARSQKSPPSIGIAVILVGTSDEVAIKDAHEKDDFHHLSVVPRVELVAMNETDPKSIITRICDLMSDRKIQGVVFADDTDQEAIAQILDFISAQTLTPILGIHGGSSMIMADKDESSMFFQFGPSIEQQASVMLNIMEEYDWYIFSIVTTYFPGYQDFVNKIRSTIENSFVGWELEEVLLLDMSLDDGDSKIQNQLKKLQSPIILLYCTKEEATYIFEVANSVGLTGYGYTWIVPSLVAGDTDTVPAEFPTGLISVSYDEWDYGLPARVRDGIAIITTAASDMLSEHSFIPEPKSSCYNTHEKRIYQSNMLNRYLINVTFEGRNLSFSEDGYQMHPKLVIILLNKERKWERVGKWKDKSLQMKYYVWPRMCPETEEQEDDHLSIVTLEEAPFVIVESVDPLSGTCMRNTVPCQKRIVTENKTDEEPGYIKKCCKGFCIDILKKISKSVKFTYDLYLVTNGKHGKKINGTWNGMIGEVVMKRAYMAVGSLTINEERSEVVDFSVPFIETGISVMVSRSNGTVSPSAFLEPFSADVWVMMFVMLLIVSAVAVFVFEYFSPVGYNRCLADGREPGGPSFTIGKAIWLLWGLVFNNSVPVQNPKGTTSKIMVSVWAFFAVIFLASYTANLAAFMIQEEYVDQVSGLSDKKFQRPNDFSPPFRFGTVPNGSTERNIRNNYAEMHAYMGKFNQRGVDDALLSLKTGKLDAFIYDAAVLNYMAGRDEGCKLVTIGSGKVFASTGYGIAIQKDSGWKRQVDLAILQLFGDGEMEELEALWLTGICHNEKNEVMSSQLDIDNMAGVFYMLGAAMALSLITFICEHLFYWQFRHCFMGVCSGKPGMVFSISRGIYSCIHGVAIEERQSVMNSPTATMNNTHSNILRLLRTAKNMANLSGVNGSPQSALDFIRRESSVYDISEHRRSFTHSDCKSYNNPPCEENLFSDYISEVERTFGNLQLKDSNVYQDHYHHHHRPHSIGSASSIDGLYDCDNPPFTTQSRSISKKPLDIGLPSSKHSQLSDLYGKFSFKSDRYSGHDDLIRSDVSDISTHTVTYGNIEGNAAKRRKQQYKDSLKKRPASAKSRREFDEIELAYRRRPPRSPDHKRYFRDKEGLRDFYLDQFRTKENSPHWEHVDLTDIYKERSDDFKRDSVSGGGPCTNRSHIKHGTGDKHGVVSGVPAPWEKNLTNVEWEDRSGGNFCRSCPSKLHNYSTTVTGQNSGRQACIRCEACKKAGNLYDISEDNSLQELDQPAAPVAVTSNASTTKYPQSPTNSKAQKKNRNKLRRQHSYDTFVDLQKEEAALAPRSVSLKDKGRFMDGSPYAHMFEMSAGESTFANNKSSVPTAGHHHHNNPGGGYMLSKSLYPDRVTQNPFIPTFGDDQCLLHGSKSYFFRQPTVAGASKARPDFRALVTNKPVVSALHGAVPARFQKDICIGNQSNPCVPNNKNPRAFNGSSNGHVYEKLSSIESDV
Cholinesterase, sequence (P81908 whole entry): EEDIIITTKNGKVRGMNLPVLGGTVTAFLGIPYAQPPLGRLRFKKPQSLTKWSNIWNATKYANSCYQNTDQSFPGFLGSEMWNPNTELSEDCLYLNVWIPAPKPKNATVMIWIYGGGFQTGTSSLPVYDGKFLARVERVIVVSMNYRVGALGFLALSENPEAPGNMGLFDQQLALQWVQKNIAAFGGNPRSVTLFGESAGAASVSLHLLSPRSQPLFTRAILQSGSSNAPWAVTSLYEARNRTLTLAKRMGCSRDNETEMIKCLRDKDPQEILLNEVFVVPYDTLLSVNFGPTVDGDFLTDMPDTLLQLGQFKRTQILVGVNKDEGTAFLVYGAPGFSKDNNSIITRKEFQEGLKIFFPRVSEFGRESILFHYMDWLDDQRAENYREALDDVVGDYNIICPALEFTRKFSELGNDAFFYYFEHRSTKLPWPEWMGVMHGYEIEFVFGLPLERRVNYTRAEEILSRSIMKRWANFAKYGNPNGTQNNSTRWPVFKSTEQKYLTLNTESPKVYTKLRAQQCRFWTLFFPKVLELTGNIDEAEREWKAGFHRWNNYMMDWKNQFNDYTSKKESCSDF
T1 sequence (P22303 whole entry): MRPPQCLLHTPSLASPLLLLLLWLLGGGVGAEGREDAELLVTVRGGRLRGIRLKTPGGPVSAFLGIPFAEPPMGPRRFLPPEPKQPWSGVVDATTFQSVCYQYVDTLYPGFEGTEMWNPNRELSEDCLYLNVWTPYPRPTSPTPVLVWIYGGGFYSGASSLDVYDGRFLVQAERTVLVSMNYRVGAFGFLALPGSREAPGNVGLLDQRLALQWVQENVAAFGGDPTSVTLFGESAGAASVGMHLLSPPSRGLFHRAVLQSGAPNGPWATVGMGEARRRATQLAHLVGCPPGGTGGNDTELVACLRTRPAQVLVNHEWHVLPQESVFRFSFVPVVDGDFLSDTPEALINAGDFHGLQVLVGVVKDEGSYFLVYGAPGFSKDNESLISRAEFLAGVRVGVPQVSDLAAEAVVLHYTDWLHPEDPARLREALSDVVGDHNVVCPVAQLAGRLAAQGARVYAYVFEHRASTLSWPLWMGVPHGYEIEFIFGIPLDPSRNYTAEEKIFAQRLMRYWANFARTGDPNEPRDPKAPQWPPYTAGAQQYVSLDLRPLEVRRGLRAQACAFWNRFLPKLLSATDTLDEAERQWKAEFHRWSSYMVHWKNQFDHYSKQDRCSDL
Cholinesterase (Equus caballus), sequence (P81908 whole entry): as the sequence (P81908 whole entry) above

SMILES | pIC50 (Acetylcholinesterase [1]) | pIC50 (Cholinesterase) | inhibition [2] [%] | inhibition [3] [%] | solubility [4] | solubility [5] | inhibition (Acetylcholinesterase [6]) [%] | inhibition [7] [%] | inhibition (Acetylcholinesterase [8]) [%] | pIC50 [9] | pIC50 [10] | Ratio IC50 [11]
Cn1ccc2nc3ccccc3c-2c1.I | 5.06 | 6.05 | < 50 | < 50 | Insoluble | – | – | – | – | – | – | –
Cc1ccc2[nH]c3ccncc3c2c1 | 4.45 | 5.85 | < 50 | < 50 | Insoluble | – | – | – | – | – | – | –
c1ccc2c(c1)Nc1ccccc1S2 [PHENOTHIAZINE] | – | – | – | < 50 | – | Insoluble | < 30 | < 50 | – | – | – | –
C[n+]1ccc2c(c1)c1ccccc1n2CCCCCCCCCn1c2ccccc2c2c[n+](C)ccc21 | 9.48 | – | – | – | – | – | – | – | – | – | – | –
CN1CCc2c(c3ccccc3n2CCC(=O)N2c3ccccc3Sc3ccccc32)C1 | 5.11 | 6.77 | < 50 | < 50 | Insoluble | – | – | – | – | – | – | –
c1ccc(CN2CCc3[nH]c4ccccc4c3C2)cc1 | 4.69 | 5.19 | < 50 | < 50 | Insoluble | – | – | – | – | – | – | –
CN1CCc2c(c3ccccc3n2CCCCCCCCCn2c3c(c4ccccc42)CN(C)CC3)C1 | – | – | < 50 | < 50 | – | – | – | – | – | – | – | –
CN1CCc2[nH]c3ccccc3c2C1 | – | 5.19 | < 50 | < 50 | Insoluble | – | – | – | < 50 | – | – | –
Cc1ccc2[nH]c3c(c2c1)CN(Cc1ccccc1)CC3 | 4.45 | 5.85 | < 50 | < 50 | Insoluble | – | – | – | – | – | – | –
c1ccc2c(c1)c1cnccc1n2CCCCCCCCCn1c2ccccc2c2cnccc21 | 7.10 | – | < 50 | < 50 | – | – | – | – | – | – | – | –
Cc1ccc2[nH]c3cc[n+](C)cc3c2c1.[I-] | 5.04 | 5.26 | < 50 | < 50 | Insoluble | – | – | – | – | – | – | –
COc1ccc2c(c1)c1c[n+](C)ccc1n2CCC(=O)N1c2ccccc2Sc2ccccc21 | 5.28 | 7.39 | – | – | – | – | – | – | – | 6.70 | 6.40 | –
C[n+]1ccc2c(c1)c1cc(F)ccc1n2CCC(=O)N1c2ccccc2Sc2ccccc21 | 5.59 | 7.49 | – | – | – | – | – | – | – | 5.68 | 5.52 | –
C[n+]1ccc2[nH]c3ccc(F)cc3c2c1.[I-] | 5.72 | 5.57 | < 50 | < 50 | Insoluble | – | – | – | – | – | – | –
[Br-].c1ccc(C[n+]2ccc3[nH]c4ccccc4c3c2)cc1 | 5.07 | 5.72 | < 50 | < 50 | Insoluble | – | – | – | – | – | – | –
COc1ccc2[nH]c3c(c2c1)CN(Cc1ccccc1)CC3 | 4.28 | 5.20 | < 50 | < 50 | Insoluble | – | – | – | – | – | – | –
COc1ccc2[nH]c3ccncc3c2c1 | 4.30 | 4.90 | < 50 | < 50 | Insoluble | – | – | – | – | – | – | –
Cc1ccc2c(c1)c1cnccc1n2CCC(=O)N1c2ccccc2Sc2ccccc21 | 6.29 | 7.80 | – | – | – | – | – | – | – | 5.82 | 5.89 | –
Cc1ccc2c(c1)c1c[n+](C)ccc1n2CCC(=O)N1c2ccccc2Sc2ccccc21 | 5.96 | 7.49 | – | – | – | – | – | – | – | 6.30 | 6.05 | –
O=C(CCn1c2ccccc2c2cnccc21)N1c2ccccc2Sc2ccccc21 | 5.64 | 8.10 | – | – | – | – | – | – | – | 5.52 | 5.38 | –
COc1ccc2c(c1)c1cnccc1n2CCC(=O)N1c2ccccc2Sc2ccccc21 | 6.27 | 7.43 | – | – | – | – | – | – | – | 6.22 | 6.10 | –
O=C(CCn1c2ccncc2c2cc(F)ccc21)N1c2ccccc2Sc2ccccc21 | 5.21 | 8.10 | – | – | – | – | – | – | – | 5.57 | 5.77 | 775
COc1cc2c(cc1OC)C(=O)C(CC1CCN(Cc3ccccc3)CC1)C2 (stereo not drawn) | – | – | – | < 50 | – | – | – | – | – | – | – | –
Fc1ccc2[nH]c3c(c2c1)CN(Cc1ccccc1)CC3 | 4.75 | 5.68 | < 50 | < 50 | Insoluble | Insoluble | – | – | – | – | – | –
Fc1ccc2[nH]c3ccncc3c2c1 | 4.94 | 6.26 | < 50 | < 50 | Insoluble | – | – | – | – | – | – | –
COc1ccc2[nH]c3cc[n+](C)cc3c2c1.[I-] | 4.83 | 5.01 | < 50 | < 50 | Insoluble | – | – | – | – | – | – | –
c1ccc2c(c1)[nH]c1ccncc12 | 4.67 | 5.92 | – | < 50 | Insoluble | – | – | – | – | – | – | –
O=C(CCn1c2ccccc2c2c[n+](Cc3ccccc3)ccc21)N1c2ccccc2Sc2ccccc21 | 5.66 | 7.96 | – | – | – | – | – | – | – | 6.05 | 6.00 | –
C[n+]1ccc2c(c1)c1ccccc1n2CCC(=O)N1c2ccccc2Sc2ccccc21 | 5.66 | 7.39 | – | – | – | – | – | – | – | 5.85 | 5.62 | –
